Data from ChEMBL document CHEMBL1136016, “Synthesis, biological activity, and molecular modeling investigation of new pyrazolo[4,3-e]-1,2,4-triazolo[1,5-c]pyrimidine derivatives as human A(3) adenosine receptor antagonists” (J Med Chem, 2002).
One block for each molecule: values may come before it.

Experiments:
[1] = molecular target: T1, Adenosine receptor A3 (Homo sapiens, UniProt P0DMS8); assay: Displacement of [3H]MRE3008-F20 from human Adenosine A3 receptor expressed in HEK cells; range 2.7-3.4; format: cell-based, HEK293
T1 sequence (P0DMS8 whole entry): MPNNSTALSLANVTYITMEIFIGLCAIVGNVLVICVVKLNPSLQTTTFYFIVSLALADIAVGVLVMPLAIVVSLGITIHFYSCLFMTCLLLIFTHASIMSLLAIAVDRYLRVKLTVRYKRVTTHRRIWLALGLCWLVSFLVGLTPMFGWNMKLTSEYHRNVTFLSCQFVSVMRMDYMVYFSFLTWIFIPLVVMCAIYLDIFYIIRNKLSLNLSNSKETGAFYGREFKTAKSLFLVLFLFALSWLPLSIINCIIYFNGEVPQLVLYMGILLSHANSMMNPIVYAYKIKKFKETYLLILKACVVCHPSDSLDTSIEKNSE

[2] = molecular target: T2, Adenosine receptor A2a (Homo sapiens, UniProt P29274); assay: Displacement of [3H]SCH-58261 from human Adenosine A2A receptor expressed in HEK293 cells; range 300-414; format: cell-based
[3] = molecular target: T3, Adenosine receptor A2b (Homo sapiens, UniProt P29275); assay: Displacement of [3H]DPCPX from human Adenosine A2B receptor expressed in HEK293 cells; range 32-51; format: cell-based
T3 sequence (P29275 whole entry): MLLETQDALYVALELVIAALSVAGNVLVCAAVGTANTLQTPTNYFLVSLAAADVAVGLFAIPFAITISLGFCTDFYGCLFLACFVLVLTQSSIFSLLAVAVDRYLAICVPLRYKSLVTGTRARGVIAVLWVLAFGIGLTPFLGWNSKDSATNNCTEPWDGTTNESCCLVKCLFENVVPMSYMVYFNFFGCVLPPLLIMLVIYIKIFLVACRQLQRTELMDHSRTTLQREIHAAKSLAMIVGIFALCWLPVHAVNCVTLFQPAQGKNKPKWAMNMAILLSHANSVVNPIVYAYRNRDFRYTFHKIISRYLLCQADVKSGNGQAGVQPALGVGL
Outline: (§1)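 Membranes from HEK-293 cells with human recombinant A2B receptor. Incubation 60 min at 25 °C in 50 mM Tris HCl, 10 mM MgCl2, 1 mM EDTA, 0.1 mM benzamidine, pH 7.4, with 2 IU/mL adenosine deaminase and 40 nM [3H]DPCPX. At least six to eight test concentrations. Nonspecific binding defined with NECA. n = 3-6.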

[4] = molecular target: Adenosine receptors; A2b & A3 (Homo sapiens) (UniProt P29275+P0DMS8); assay: Selectivity ratio (h2B/hA3); format: protein assay
[5] = molecular target: Adenosine receptors; A1 & A3 (Homo sapiens) (UniProt P30542+P0DMS8); assay: Selectivity ratio (hA1/hA3); format: protein assay
[6] = molecular target: T4, Adenosine receptor A1 (Homo sapiens, UniProt P30542); assay: Displacement of [3H]DPCPX from human Adenosine A1 receptor expressed in CHO cells; range 453-609; format: cell-based
T4 sequence (P30542 whole entry): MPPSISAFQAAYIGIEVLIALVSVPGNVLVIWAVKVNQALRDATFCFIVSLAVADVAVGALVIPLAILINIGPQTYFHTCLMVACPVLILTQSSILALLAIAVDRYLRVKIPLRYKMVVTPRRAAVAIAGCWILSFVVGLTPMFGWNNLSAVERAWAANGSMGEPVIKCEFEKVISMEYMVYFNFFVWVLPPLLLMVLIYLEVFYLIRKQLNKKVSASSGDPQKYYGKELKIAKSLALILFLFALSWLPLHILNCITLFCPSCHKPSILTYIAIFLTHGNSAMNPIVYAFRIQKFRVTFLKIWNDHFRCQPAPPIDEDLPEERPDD
Outline: (§2)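 Human recombinant A1 receptor in CHO cell membranes, resuspended in 50 mM Tris HCl pH 7.4. Displacement run 120 min at 25 °C with 1 nM [3H]DPCPX, 50 µg protein per assay, and at least six to eight test concentrations. Nonspecific binding defined with CHA. Bound and free separated on glass-fiber filters; filter radioactivity counted. n = 3-6.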

[7] = molecular target: T3, Adenosine receptor A2b; assay: Displacement of [3H]-DPCPX from human Adenosine A2B receptor expressed in HEK293 cells; range 125-218; format: cell-based
Outline: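 HEK-293 membranes expressing the human receptor were incubated 60 min at 25 °C. Six to eight test concentrations were used. Nonspecific binding was set with NECA. n = 3-6.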

[8] = molecular target: T4, Adenosine receptor A1; assay: Displacement of [3H]DPCPX from human Adenosine A1 receptor expressed in CHO cells; range 180-345; format: cell-based; outline: as §2
[9] = molecular target: T2, Adenosine receptor A2a; assay: Displacement of [3H]SCH-58261 from human Adenosine A2A receptor expressed in HEK293 cells; range 73-138; format: cell-based
[10] = molecular target: T1, Adenosine receptor A3; assay: biochemical
[11] = molecular target: T4, Adenosine receptor A1; assay: Displacement of [3H]DPCPX from human Adenosine A1 receptor expressed in CHO cells; range 654-856; format: cell-based
[12] = molecular target: T1, Adenosine receptor A3; assay: Inhibition of IB-MECA agonist-mediated cAMP production in CHO cell membranes expressing human Adenosine A3 receptor; range […]; format: functional, cell-based
Outline: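 Human A3-CHO membranes (in 50 mM Tris HCl, 10 mM MgCl2, 1 mM EDTA, pH 7.4) were preincubated for 10 min at 37 °C with 5 µM GTP, 0.5 mM Ro 20-1724 and 2.0 IU/mL adenosine deaminase. IB-MECA (100 nM) or antagonist was then added with 1 mM ATP and forskolin for 10 min. The reaction was stopped by 2 min boiling. cAMP was measured by [3H]cAMP competitive protein binding using beef adrenal binding protein, 150 min at 4 °C.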

[13] = molecular target: T2, Adenosine receptor A2a; assay: Displacement of [3H]SCH-58261 from human Adenosine A2A receptor expressed in HEK293 cells; range 112-177; format: cell-based
[14] = molecular target: T1, Adenosine receptor A3; assay: Displacement of [3H]MRE3008-F20 from human Adenosine A3 receptor expressed in HEK cells; range 0.64-0.86; format: cell-based, HEK293
[15] = molecular target: T3, Adenosine receptor A2b; assay: Displacement of [3H]DPCPX from human Adenosine A2B receptor expressed in HEK293 cells; range 235-347; format: cell-based
Outline: (§3)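 Competition binding on membranes of HEK-293 cells carrying recombinant human A2B receptor. Incubation 60 min at 25 °C in 50 mM Tris HCl pH 7.4 with 10 mM MgCl2, 1 mM EDTA, 0.1 mM benzamidine and 2 IU/mL adenosine deaminase. Radioligand 40 nM [3H]DPCPX, at least six to eight test concentrations. NECA defined nonspecific binding. Bound ligand separated on glass-fibre filters and counted; n = 3-6.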

[16] = molecular target: T3, Adenosine receptor A2b; assay: Displacement of [3H]DPCPX from human Adenosine A2B receptor expressed in HEK293 cells; range 183-278; format: cell-based; outline: as §1
[17] = molecular target: T1, Adenosine receptor A3; assay: Inhibition of IB-MECA agonist-mediated cAMP production in CHO cell membranes expressing human Adenosine A3 receptor; range 2.0-4.3; format: functional, cell-based
[18] = molecular target: T4, Adenosine receptor A1; assay: Displacement of [3H]DPCPX from human Adenosine A1 receptor expressed in CHO cells; range 262-814; format: cell-based; details: in the assay text read “range 602-814” for “range 262-814”; outline: as §2
[19] = molecular target: T1, Adenosine receptor A3; assay: Displacement of [3H]MRE3008-F20 from human Adenosine A3 receptor expressed in HEK cells; range 0.28-0.41; format: cell-based, HEK293
[20] = molecular target: T2, Adenosine receptor A2a; assay: Displacement of [3H]SCH-58261 from human Adenosine A2A receptor expressed in HEK293 cells; range 103-140; format: cell-based
[21] = molecular target: T3, Adenosine receptor A2b; assay: Displacement of [3H]DPCPX from human Adenosine A2B receptor expressed in HEK293 cells; range 162-237; format: cell-based; outline: as §1
[22] = molecular target: T4, Adenosine receptor A1; assay: Displacement of [3H]DPCPX from human Adenosine A1 receptor expressed in CHO cells; range 216-412; format: cell-based; outline: as §2
[23] = molecular target: T2, Adenosine receptor A2a; assay: Displacement of [3H]SCH-58261 from human Adenosine A2A receptor expressed in HEK293 cells; range 108-163; format: cell-based
[24] = molecular target: T1, Adenosine receptor A3; assay: biochemical; remark: listed apart in the source
[25] = molecular target: T4, Adenosine receptor A1; assay: Displacement of [3H]DPCPX from human Adenosine A1 receptor expressed in CHO cells; range 264-463; format: cell-based
Outline: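 Competition binding on membranes of CHO cells stably expressing human A1 receptor, resuspended in 50 mM Tris HCl pH 7.4. Incubation 120 min at 25 °C with 1 nM [3H]DPCPX, 50 µg protein per assay and at least six to eight test concentrations. CHA defined nonspecific binding. Bound ligand separated on glass-fibre filters and counted; n = 3-6.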

[26] = molecular target: T3, Adenosine receptor A2b; assay: Displacement of [3H]DPCPX from human Adenosine A2B receptor expressed in HEK293 cells; range 105-170; format: cell-based; outline: as §3
[27] = molecular target: T2, Adenosine receptor A2a; assay: Displacement of [3H]SCH-58261 from human Adenosine A2A receptor expressed in HEK293 cells; range 25-40; format: cell-based
[28] = molecular target: T1, Adenosine receptor A3; assay: Displacement of [3H]MRE3008-F20 from human Adenosine A3 receptor expressed in HEK cells; range 0.61-0.84; format: cell-based, HEK293

T2 sequence (P29274 whole entry): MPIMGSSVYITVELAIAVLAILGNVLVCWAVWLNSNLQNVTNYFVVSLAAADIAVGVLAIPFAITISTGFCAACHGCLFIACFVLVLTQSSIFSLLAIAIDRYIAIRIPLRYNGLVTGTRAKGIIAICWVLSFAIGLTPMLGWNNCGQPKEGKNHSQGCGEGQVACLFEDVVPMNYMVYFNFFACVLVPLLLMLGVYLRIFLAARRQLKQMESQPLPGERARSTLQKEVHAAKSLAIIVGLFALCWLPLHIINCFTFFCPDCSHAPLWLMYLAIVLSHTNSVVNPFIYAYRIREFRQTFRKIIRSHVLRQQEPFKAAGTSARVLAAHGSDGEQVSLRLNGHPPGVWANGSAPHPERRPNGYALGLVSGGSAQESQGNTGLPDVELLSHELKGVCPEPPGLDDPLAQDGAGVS

Ki [7]: 165 nM | Ki [8]: 250 nM | Ki [9]: 100 nM | Ratio [4]: 485 | Ratio [5]: 735 | Ki [10]: 0.34 nM
SMILES: CCCn1cc2c(nc(NC(=O)Nc3ccccc3OC)n3nc(-c4ccco4)nc23)n1

Ki [21]: 196 nM | Ki [22]: 300 nM | Ki [23]: 133 nM | Ratio [4]: 350 | Ratio [5]: 536 | Ki [24]: 0.56 nM
SMILES: CCn1cc2c(nc(NC(=O)Nc3ccccc3OC)n3nc(-c4ccco4)nc23)n1

Continued, molecule first:

SMILES: CCn1cc2c(nc(NC(=O)Nc3ccc(Cl)c(Cl)c3)n3nc(-c4ccco4)nc23)n1
Ki [1]: 3 nM | Ki [2]: 352 nM | Ki [3]: 40 nM | Ratio [4]: 13 | Ratio [5]: 175 | Ki [6]: 526 nM

SMILES: Cn1cc2c(nc(NC(=O)Nc3ccc(C(F)(F)F)cc3)n3nc(-c4ccco4)nc23)n1
Ki [11]: 750 nM | IC50 [12]: 6.6 nM | Ki [13]: 140 nM | Ki [14]: 0.74 nM | Ki [15]: 286 nM | Ratio [4]: 386 | Ratio [5]: 1010

SMILES: Cn1cc2c(nc(NC(=O)Nc3ccc(F)cc3)n3nc(-c4ccco4)nc23)n1
Ki [16]: 226 nM | IC50 [17]: 3 nM | Ki [18]: 700 nM | Ki [19]: 0.34 nM | Ki [20]: 120 nM | Ratio [4]: 665 | Ratio [5]: 2060

SMILES: CCCCn1cc2c(nc(NC(=O)Nc3ccc(C(F)(F)F)cc3)n3nc(-c4ccco4)nc23)n1
Ki [25]: 350 nM | Ki [26]: 130 nM | Ki [27]: 31 nM | Ki [28]: 0.72 nM | Ratio [4]: 181 | Ratio [5]: 486
